# From ChEMBL document CHEMBL4382192, “Discovery of a potent dual ALK and EGFR T790M inhibitor” (Eur J Med Chem, 2017)
# Tests used:
# [1] = target: Serine/threonine-protein kinase BRSK2 (Homo sapiens) (UniProt Q8IWQ3); experiment: Binding affinity to wild-type human full length BRSK2 (M1 to L674 residues) expressed in bacterial expression system assessed as residual binding level at 1 uM by Kinomescan method relative to control
# [2] = target: Cyclin-dependent kinase 2 homolog (Plasmodium falciparum (isolate 3D7)) (UniProt P61075); experiment: Binding affinity to wild-type Plasmodium falciparum full length PK5 (M1 to N288 residues) expressed in mammalian expression system assessed as residual binding level at 1 uM by Kinomescan method relative to control
# Chain of Cyclin-dependent kinase 2 homolog (Plasmodium falciparum (isolate 3D7)) (P61075 whole entry, the tested form may be a part): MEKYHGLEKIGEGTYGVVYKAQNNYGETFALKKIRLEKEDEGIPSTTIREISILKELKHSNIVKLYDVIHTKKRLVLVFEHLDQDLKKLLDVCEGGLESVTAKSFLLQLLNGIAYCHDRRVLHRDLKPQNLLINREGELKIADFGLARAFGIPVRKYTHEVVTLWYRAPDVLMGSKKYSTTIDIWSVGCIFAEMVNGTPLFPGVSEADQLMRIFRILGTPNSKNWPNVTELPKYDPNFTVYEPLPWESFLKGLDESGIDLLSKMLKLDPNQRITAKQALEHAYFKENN
# Outline: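 Kinome-wide selectivity panel run by the KINOMEscan method, with the test compound at a single concentration of 1 μM. Wild-type and mutant kinases were profiled in the same screen.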
# [3] = target: Mitogen-activated protein kinase 15 (Homo sapiens) (UniProt Q8TD08); experiment: Binding affinity to wild-type human partial length ERK8 (M1 to P437 residues) expressed in bacterial expression system assessed as residual binding level at 1 uM by Kinomescan method relative to control
# Chain of Mitogen-activated protein kinase 15 (Homo sapiens) (Q8TD08 whole entry, the tested form may be a part): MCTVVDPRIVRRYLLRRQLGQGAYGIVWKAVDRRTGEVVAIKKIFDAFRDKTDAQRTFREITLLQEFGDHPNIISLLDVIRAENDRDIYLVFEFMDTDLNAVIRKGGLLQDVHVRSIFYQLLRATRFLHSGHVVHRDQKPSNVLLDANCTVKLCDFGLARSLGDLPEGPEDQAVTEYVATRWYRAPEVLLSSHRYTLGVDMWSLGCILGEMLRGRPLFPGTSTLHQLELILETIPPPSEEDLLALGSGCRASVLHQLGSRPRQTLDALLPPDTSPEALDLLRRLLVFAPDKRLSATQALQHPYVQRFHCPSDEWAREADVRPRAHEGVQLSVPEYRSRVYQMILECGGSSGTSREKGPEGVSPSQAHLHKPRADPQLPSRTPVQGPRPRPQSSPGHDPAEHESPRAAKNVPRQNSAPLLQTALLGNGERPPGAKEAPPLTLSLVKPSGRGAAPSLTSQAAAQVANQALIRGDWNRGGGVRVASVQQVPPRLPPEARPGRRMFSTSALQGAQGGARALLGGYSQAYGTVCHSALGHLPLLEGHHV
# [4] = target: Protein kinase C delta type (Homo sapiens) (UniProt Q05655); experiment: Binding affinity to wild-type human partial length PRKCD (Q328 to D676 residues) expressed in bacterial expression system assessed as residual binding level at 1 uM by Kinomescan method relative to control
# [5] = target: Proto-oncogene tyrosine-protein kinase ROS (Homo sapiens) (UniProt P08922); experiment: Binding affinity to wild-type human partial length ROS1 (A1921 to N2240 residues) expressed in bacterial expression system assessed as residual binding level at 1 uM by Kinomescan method relative to control
# CYP3A4 = CYP3A4 (Homo sapiens, UniProt P08684); experiment: Residual activity of CYP3A4 in human liver microsomes at 10 uM using midazolam 1-hydroxylase as substrate preincubated for 5 mins followed by NADPH addition measured after 15 mins by LC/MS/MS analysis relative to control; settings: probe midazolam (1-hydroxylation)
# [6] = target: Cyclin-dependent kinase 8 (Homo sapiens) (UniProt P49336); experiment: Binding affinity to wild-type human partial length CDK8 (M1 to T360 residues) expressed in bacterial expression system assessed as residual binding level at 1 uM by Kinomescan method relative to control
# [7] = target: Mitogen-activated protein kinase kinase kinase 9 (Homo sapiens) (UniProt P80192); experiment: Binding affinity to wild-type human partial length MLK1 (V88 to W426 residues) expressed in bacterial expression system assessed as residual binding level at 1 uM by Kinomescan method relative to control
# Chain of Mitogen-activated protein kinase kinase kinase 9 (Homo sapiens) (P80192 whole entry, looked up, the tested form may be a part): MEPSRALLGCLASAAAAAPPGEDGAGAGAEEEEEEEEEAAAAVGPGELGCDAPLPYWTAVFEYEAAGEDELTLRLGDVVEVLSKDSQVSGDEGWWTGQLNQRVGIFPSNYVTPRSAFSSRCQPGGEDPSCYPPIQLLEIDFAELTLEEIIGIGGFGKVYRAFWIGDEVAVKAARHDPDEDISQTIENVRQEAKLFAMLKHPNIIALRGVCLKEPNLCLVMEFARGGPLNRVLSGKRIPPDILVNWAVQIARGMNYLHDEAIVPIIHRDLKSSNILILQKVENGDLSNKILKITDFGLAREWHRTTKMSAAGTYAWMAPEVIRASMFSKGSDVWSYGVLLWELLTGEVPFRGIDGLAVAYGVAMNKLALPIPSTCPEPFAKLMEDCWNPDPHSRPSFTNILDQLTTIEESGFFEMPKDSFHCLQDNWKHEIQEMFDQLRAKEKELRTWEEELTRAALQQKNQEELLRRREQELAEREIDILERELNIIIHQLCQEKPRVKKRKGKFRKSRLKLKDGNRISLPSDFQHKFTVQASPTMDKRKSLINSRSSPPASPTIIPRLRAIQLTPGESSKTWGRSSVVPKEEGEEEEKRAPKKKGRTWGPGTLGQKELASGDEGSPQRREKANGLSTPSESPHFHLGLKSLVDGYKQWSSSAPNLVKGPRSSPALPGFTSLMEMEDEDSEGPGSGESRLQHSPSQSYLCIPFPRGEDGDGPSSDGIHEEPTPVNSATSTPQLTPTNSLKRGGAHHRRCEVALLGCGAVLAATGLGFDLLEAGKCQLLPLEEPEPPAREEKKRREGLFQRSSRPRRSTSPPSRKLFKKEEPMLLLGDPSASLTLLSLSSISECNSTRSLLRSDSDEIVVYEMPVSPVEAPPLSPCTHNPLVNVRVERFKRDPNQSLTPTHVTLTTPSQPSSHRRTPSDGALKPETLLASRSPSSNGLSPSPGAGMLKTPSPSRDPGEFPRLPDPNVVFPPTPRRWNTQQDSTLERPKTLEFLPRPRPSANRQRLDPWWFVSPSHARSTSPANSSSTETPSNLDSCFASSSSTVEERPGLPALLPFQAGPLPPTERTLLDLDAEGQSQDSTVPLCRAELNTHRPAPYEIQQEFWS
# [8] = target: Activin receptor type-2A (Homo sapiens) (UniProt P27037); experiment: Binding affinity to wild-type human ACVR2A (V171 to T499 residues) expressed in bacterial expression system assessed as residual binding level at 1 uM by Kinomescan method relative to control
# [9] = target: Serine/threonine-protein kinase TAO2 (Homo sapiens) (UniProt Q9UL54); experiment: Binding affinity to wild-type human partial length TAOK2 (M1 to A320 residues) expressed in mammalian expression system assessed as residual binding level at 1 uM by Kinomescan method relative to control
# [10] = target: Activin receptor type-1 (Homo sapiens) (UniProt Q04771); experiment: Binding affinity to wild-type human ACVR1 (C188 to C509 residues) expressed in bacterial expression system assessed as residual binding level at 1 uM by Kinomescan method relative to control
# [11] = target: Serine/threonine-protein kinase WNK2 (Homo sapiens) (UniProt Q9Y3S1); experiment: Binding affinity to wild-type human partial length WNK2 (V47 to D482 residues) expressed in mammalian expression system assessed as residual binding level at 1 uM by Kinomescan method relative to control
# [12] = target: Serine/threonine-protein kinase PLK3 (Homo sapiens) (UniProt Q9H4B4); experiment: Binding affinity to wild-type human partial length PLK3 (A42 to L334 residues) expressed in mammalian expression system assessed as residual binding level at 1 uM by Kinomescan method relative to control
# [13] = test system: Phosphatidylinositol 4,5-bisphosphate 3-kinase catalytic subunit alpha isoform (Homo sapiens), P42336 [H1047L]; experiment: Binding affinity to human partial length PIK3CA H1047L mutant (R108 to N1068 residues) expressed in mammalian expression system assessed as residual binding level at 1 uM by Kinomescan method relative to control
# [14] = target: Ribosomal protein S6 kinase alpha-6 (Homo sapiens) (UniProt Q9UK32); experiment: Binding affinity to wild-type human partial length C-terminal RSK4 kinase domain 2 (I401 to Y711 residues) expressed in bacterial expression system assessed as residual binding level at 1 uM by Kinomescan method relative to control
# [15] = target: Ribosomal protein S6 kinase alpha-2 (Homo sapiens) (UniProt Q15349); experiment: Binding affinity to wild-type human partial length C-terminal RSK3 kinase domain 2 (V403 to K700 residues) expressed in bacterial expression system assessed as residual binding level at 1 uM by Kinomescan method relative to control
# Chain of Ribosomal protein S6 kinase alpha-2 (Homo sapiens) (Q15349 whole entry, the tested form may be a part): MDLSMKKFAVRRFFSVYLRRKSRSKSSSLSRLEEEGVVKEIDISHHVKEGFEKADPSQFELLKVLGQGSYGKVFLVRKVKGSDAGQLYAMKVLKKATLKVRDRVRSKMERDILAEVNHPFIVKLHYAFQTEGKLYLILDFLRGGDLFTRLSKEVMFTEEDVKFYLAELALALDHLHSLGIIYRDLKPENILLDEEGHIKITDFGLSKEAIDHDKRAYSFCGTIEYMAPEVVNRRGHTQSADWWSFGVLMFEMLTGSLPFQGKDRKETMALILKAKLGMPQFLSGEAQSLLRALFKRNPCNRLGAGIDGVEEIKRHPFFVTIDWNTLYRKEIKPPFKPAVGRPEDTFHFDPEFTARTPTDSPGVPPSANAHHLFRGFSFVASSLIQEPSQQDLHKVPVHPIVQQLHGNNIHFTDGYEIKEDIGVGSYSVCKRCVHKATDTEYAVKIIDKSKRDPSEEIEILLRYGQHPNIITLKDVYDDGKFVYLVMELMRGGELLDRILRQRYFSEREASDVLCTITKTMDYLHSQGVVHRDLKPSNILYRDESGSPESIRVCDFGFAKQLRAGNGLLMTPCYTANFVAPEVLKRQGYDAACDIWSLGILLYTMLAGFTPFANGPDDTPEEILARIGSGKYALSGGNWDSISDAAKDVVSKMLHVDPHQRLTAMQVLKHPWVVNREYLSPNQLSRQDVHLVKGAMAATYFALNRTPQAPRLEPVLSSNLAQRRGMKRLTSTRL
# [16] = target: Serine/threonine-protein kinase BRSK1 (Homo sapiens) (UniProt Q8TDC3); experiment: Binding affinity to wild-type human partial length BRSK1 (M1 to E754 residues) expressed in bacterial expression system assessed as residual binding level at 1 uM by Kinomescan method relative to control
# [17] = target: Tyrosine-protein kinase Lck (Homo sapiens) (UniProt P06239); experiment: Binding affinity to wild-type human partial length LCK (R207 to P509 residues) expressed in bacterial expression system assessed as residual binding level at 1 uM by Kinomescan method relative to control
# [18] = target: Homeodomain-interacting protein kinase 2 (Homo sapiens) (UniProt Q9H2X6); experiment: Binding affinity to wild-type human partial length HIPK2 (M153 to S564 residues) expressed in mammalian expression system assessed as residual binding level at 1 uM by Kinomescan method relative to control
# Chain of Homeodomain-interacting protein kinase 2 (Homo sapiens) (Q9H2X6 whole entry, looked up, the tested form may be a part, canonical isoform): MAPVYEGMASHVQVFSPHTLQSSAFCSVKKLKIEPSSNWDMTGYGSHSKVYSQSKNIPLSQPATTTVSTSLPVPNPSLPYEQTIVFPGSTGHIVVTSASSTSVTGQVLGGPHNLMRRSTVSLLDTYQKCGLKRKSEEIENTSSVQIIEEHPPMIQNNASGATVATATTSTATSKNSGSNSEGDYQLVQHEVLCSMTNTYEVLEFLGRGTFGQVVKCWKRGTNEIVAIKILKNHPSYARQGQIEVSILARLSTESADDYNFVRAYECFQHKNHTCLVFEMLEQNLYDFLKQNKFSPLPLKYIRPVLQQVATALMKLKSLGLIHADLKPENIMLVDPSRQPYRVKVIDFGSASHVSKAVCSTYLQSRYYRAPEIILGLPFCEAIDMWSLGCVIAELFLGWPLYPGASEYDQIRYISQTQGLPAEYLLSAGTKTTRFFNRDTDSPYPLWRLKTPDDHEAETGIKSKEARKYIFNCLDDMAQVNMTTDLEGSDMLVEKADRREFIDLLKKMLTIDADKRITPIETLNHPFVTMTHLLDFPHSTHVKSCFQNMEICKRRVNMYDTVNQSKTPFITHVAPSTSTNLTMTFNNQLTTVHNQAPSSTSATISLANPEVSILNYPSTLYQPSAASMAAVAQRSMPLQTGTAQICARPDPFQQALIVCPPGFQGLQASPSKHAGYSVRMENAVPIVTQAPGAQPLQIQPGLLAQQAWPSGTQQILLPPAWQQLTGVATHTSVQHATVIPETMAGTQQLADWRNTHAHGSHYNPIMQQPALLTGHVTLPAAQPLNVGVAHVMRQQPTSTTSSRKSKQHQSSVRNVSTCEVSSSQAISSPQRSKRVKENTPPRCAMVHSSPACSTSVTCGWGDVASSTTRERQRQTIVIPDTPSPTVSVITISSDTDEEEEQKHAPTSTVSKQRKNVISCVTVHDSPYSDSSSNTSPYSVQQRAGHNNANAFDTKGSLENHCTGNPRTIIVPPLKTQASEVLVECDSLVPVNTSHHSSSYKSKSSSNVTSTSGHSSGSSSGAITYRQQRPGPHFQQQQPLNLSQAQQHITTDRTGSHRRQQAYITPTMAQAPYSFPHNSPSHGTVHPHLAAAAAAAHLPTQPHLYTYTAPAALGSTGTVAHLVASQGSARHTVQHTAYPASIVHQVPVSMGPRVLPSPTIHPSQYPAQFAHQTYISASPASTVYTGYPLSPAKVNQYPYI
# [19] = test system: Phosphatidylinositol 4,5-bisphosphate 3-kinase catalytic subunit alpha isoform (Homo sapiens), P42336 [E545K]; experiment: Binding affinity to human partial length PIK3CA E545K mutant (R108 to N1068 residues) expressed in mammalian expression system assessed as residual binding level at 1 uM by Kinomescan method relative to control
# [20] = target: Peripheral plasma membrane protein CASK (Homo sapiens) (UniProt O14936); experiment: Binding affinity to wild-type human partial length CASK (M1 to H315 residues) expressed in mammalian expression system assessed as residual binding level at 1 uM by Kinomescan method relative to control
# [21] = target: BDNF/NT-3 growth factors receptor (Homo sapiens) (UniProt Q16620); experiment: Binding affinity to wild-type human partial length TRKB (Q547 to G838 residues) expressed in mammalian expression system assessed as residual binding level at 1 uM by Kinomescan method relative to control
# [22] = target: RAC-alpha serine/threonine-protein kinase (Homo sapiens) (UniProt P31749); experiment: Binding affinity to wild-type human partial length AKT1 expressed in bacterial expression system assessed as residual binding level at 1 uM by Kinomescan method relative to control
# [23] = target: High affinity nerve growth factor receptor (Homo sapiens) (UniProt P04629); experiment: Binding affinity to wild-type human partial length TRKA (G475 to G790 residues) expressed in mammalian expression system assessed as residual binding level at 1 uM by Kinomescan method relative to control
# Chain of High affinity nerve growth factor receptor (Homo sapiens) (P04629 33-796 limits assumed): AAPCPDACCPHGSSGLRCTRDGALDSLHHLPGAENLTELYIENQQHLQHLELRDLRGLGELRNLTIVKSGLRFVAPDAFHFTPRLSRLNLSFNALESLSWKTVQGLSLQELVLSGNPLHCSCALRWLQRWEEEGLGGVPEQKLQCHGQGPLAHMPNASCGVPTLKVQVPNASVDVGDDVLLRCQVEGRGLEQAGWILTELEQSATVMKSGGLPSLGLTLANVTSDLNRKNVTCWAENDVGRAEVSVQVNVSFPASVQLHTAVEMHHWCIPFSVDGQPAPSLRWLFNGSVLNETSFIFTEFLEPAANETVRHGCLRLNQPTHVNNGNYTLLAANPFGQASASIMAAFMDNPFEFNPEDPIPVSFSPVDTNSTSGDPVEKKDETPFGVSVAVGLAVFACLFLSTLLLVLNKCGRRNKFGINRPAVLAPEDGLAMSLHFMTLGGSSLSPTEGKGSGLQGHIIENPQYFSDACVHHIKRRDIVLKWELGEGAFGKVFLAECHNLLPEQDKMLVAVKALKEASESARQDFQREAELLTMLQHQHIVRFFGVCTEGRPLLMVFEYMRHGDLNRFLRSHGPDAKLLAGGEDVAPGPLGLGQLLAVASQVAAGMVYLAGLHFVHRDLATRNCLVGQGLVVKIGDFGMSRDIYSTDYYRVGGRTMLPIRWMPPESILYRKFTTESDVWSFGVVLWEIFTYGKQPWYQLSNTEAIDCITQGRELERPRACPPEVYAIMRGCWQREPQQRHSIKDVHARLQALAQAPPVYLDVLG
smiles,measurement,setting,value
C=CC(=O)Nc1cc(Nc2ncc(Cl)c(Nc3ccccc3S(=O)(=O)C(C)C)n2)c(OC)cc1N(C)CCN(C)C,Activity,[1],49%
same,Activity,[2],91%
same,Activity,[3],73%
same,Activity,[4],64%
same,Activity,[5],0%
same,"Activity at […], 10 µM",CYP3A4,44%
same,Activity,[6],90%
same,Activity,[7],39%
same,Activity,[8],96%
same,Activity,[9],52%
same,Activity,[10],9%
same,Activity,[11],66%
same,Activity,[12],60%
same,Activity,[13],86%
same,Activity,[14],15%
same,Activity,[15],27%
same,Activity,[16],49%
same,Activity,[17],14%
same,Activity,[18],94%
same,Activity,[19],54%
same,Activity,[20],95%
same,Activity,[21],30%
same,Activity,[22],98%
same,Activity,[23],13%
